ROMK mod: modulates human ROMK potassium channel activity; AID 1918; B-score at 10 µM; hit rate 2% among 130,000; P48048; Tet-inducible ROMK, thallium flux fluorescence; actives lie on both sides;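 active means signal ratio slope over the read window, or its plate-corrected B-score, at least 3 SD from the plate mean, either direction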;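 further: B-score of the F/F0 ratio slope over 7 to 12 s after thallium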
Target sequence (P48048 whole entry, looked up): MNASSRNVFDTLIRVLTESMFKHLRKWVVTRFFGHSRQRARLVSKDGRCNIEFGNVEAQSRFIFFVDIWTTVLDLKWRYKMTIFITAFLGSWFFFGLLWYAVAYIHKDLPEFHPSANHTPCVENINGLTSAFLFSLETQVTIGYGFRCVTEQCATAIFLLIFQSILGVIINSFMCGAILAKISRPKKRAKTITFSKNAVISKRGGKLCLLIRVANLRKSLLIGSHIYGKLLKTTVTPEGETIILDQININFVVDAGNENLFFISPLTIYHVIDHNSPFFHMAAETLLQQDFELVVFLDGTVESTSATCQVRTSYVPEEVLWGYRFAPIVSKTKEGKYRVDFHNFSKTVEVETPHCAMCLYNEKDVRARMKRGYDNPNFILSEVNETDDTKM
Biofilm kill mix: mixtures killing C. albicans biofilm; hit rate 0.02% among 120,000; inhibition, % at 7.6 µM; C. albicans biofilm persisters + clotrimazole, fluorescence viability; primary screen in compound mixtures of four per well;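 further: compounds exposed to preformed 24 h biofilms for 48 h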
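Assay system: C. albicans biofilms / Medium: RPMI/MOPS medium, pH 7.0 / Schedule: biofilm formation 24 h, compound exposure 48 h, 37 °C / Measured by: Alamar Blue fluorescence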
ROMK hit retest: human ROMK channel modulation, retest confirmation | shares compounds with ROMK mod | ROMK thallium flux, fluorescence ratio; stronger effect = lower value | normalized thallium flux (F/F0 slope) at 10 µM | hit rate 54% among 3,000 | AID 1917;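 active means Flux at 10 µM at least 3 SD below or above vehicle control mean in one or both replicates; inconclusive means no clear call, values can overlap the other calls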
Each line names hits and unclear results; the compound was inactive in the other large screens (follow-up assays come after a bar, where shown). The sample as a whole holds a higher share of hits than the screen did.

O=C(c1ccccc1)c1c[nH]c(C(=O)NNc2ccccc2)c1	none
CCOc1cc(C)c(S(=O)(=O)NC2CC(C)(C)NC(C)(C)C2)cc1C	ROMK mod -3.55 | ROMK hit retest 0.066
CC1=CC(C)(C)NC(=S)N1c1cccc2cc(S(=O)(=O)O)ccc12	none (no result: ROMK mod)
CC1(C2CC(C(F)(F)F)n3nc(C(=O)O)cc3N2)CC1 (configuration not stated)	none
CCn1c(CNc2ccccc2Cl)nnc1SCC(=O)OC1CCCCC1	none (no result: Biofilm kill mix)
CCNc1nc(NCC)n2c(SC(C(=O)Nc3cc(Cl)cc(Cl)c3)c3ccccc3)nnc2n1 (configuration not stated)	none (no result: ROMK mod)
Clc1ccc(COc2cccc(CNCc3ccncc3)c2)cc1	ROMK mod -3.79 | ROMK hit retest inactive
Cc1ccc(C)c(N2CCN(C(=O)c3ccc(CSc4nc5ccncc5[nH]4)cc3)CC2)c1	ROMK mod -4.2 | ROMK hit retest inactive
COC(=O)c1ccc(-c2sc3nc(N4CCOCC4)c4c(c3c2N)CCCC4)o1	ROMK mod -4.29 (no result: Biofilm kill mix) | ROMK hit retest 0.0582
O=C(N/N=C/c1ccc([N+](=O)[O-])s1)c1cccnc1	none (no result: ROMK mod)
O=Cc1ccc(-c2ccccc2OC(F)(F)F)o1	ROMK mod 3.8 (no result: Biofilm kill mix) | ROMK hit retest 0.11
COc1ccc(C(=O)C(c2ccccc2)N2CCOCC2)cc1 (configuration not stated)	none (no result: Biofilm kill mix)
CCN(Cc1ccccc1)C(=O)CS(=O)(=O)c1ccccc1	none (no result: ROMK mod)
Cn1c(-c2ccccc2)cnc1SCC(=O)N1CCCc2ccccc21	none
Cc1ccc(Cl)cc1N1CCN(CC(=O)Nc2ccc(CN3CCCCC3)cc2)CC1	ROMK mod -4.64 | ROMK hit retest 0.0541
COC(=O)c1cc(NS(=O)(=O)c2ccc(NC(C)=O)cc2)ccc1Cl	none (no result: ROMK mod)
Cc1ccc(OC(=S)Nc2ccc(F)cc2)cc1	none
O=C1/C(=C/c2ccc(N3CCCC3)cc2)NC(=S)N1C1CC1	none (no result: Biofilm kill mix)
CCCCOC(=O)CCNc1n[nH]c(=O)[nH]c1=O	none (no result: ROMK mod, Biofilm kill mix) | ROMK hit retest inactive
O=C(Nc1nnc(C(F)(F)F)s1)c1ccc(Br)s1	ROMK mod -3 | ROMK hit retest inactive
O=C(Nc1nccs1)c1cc(-c2ccccc2)nc2ccccc12	none
CCC(C)N1C(=O)CCC1C(=O)O (configuration not stated)	ROMK mod -8.2 (no result: Biofilm kill mix) | ROMK hit retest inactive
CC(=O)N1CCc2ccc(S(=O)(=O)N3CCc4ccccc43)cc21	none
CC(=O)NCCNC(=O)[C@H](Cc1ccccc1)NC(=O)c1cccs1	ROMK mod 2.4 (no result: Biofilm kill mix) | ROMK hit retest inactive
O=c1nc(/C=C/c2cccn2-c2ccc([N+](=O)[O-])cc2)cc(C(F)(F)F)[nH]1	none
Cc1ncoc1C(=O)N1CCCC(C(=O)c2ccc(-c3ccccc3)cc2)C1 (configuration not stated)	none
C[C@H]1CC[C@H]2C(=O)N3[C@H](c4cccc(N5CCCC5=O)c4)[C@@H](C)CC[C@H]3C(=O)N2[C@@H]1c1cccc(N2CCCC2=O)c1	none
CC(NC(=S)N1CCN(c2ccccc2)CC1)c1ccccc1 (configuration not stated)	none (no result: ROMK mod)
Cc1cc(C)nc(OC(=O)c2ccc(Cl)cc2Cl)n1	none
N#CC1=C(N)NC(SCc2ccc(Cl)cc2)=C(C#N)C12CCCCC2	none (no result: Biofilm kill mix) | ROMK hit retest 0.0622
CCN(CC(=O)Nc1cc(OC)ccc1OC)Cc1nc2ccccc2c(=O)[nH]1	ROMK mod 2.77 | ROMK hit retest inactive
Cc1nc([N+](=O)[O-])c(SCC(N)=O)n1Cc1ccccc1	none
COCCN(C(=O)CSc1nnc(-c2cccc(OC)c2)n1C)c1c(N)n(Cc2ccccc2)c(=O)[nH]c1=O	none
Cc1ccc(NC(=O)COC(=O)C2CC2(Cl)Cl)cc1C (configuration not stated)	none
CCC1CO/C(=C(\C(Cl)=C(Cl)Cl)[N+](=O)[O-])N1 (configuration not stated)	none
CCCCSC(=S)NC1CCS(=O)(=O)C1 (configuration not stated)	none
CCCCNC(=O)CC1SC(=NCC)N(CC)C1=O (configuration not stated)	none (no result: Biofilm kill mix)
CN1C(=S)N(c2cccnc2)C(=O)/C1=C\c1ccc(N(C)C)cc1	ROMK mod -5.55 | ROMK hit retest 0.0415
O=C(C1CCCN(S(=O)(=O)c2ccc(Cl)cc2)C1)N(Cc1cccs1)C1CC1 (configuration not stated)	ROMK mod -4 (no result: Biofilm kill mix) | ROMK hit retest 0.058
CC1=NN(c2ccccc2)C(=O)/C1=C/C=C/C=C/N(C)C	ROMK mod -2.4 | ROMK hit retest 0.065
COc1cccc(NC=C2C(=O)OC3(CCCCC3)OC2=O)c1	none (no result: Biofilm kill mix)
CCCCN(C(=O)Cc1cccc(F)c1)c1c(N)n(CCC)c(=O)[nH]c1=O	none
O=C(O)c1cccc(N/N=C/c2ccc(F)c(F)c2)c1	none
Cc1ccc(C(=O)C(c2ccccc2)N2Cc3ccccc3C2=N)cc1 (configuration not stated)	ROMK mod -3 | ROMK hit retest 0.054
O=C(CSc1n[nH]c(-c2ccccc2Br)n1)NCCN1C(=O)CSC1=O	none
C/C(=N/OC(=O)c1c(-c2c(Cl)cccc2Cl)noc1C)c1cnccn1	none
O=C1NN(c2cccc(Br)c2)C(=O)/C1=C/c1ccc(-c2cc([N+](=O)[O-])ccc2O)o1	none (no result: ROMK mod)
Cc1ccc(Oc2c(C(N)=O)cc([N+](=O)[O-])cc2[N+](=O)[O-])cc1	ROMK mod -2.3 | ROMK hit retest 0.035
CCC(C)NCCC(=O)Nc1ccc(Cl)c(S(=O)(=O)Nc2ccc(Cl)cc2)c1 (configuration not stated)	ROMK mod -4.07 | ROMK hit retest 0.0637
COc1nc(N/N=C/c2ccc(-c3ccccc3[N+](=O)[O-])o2)nc(N2CCOCC2)n1	none
COc1ccc(N2C(=O)CSC23C(=O)Nc2ccccc23)cc1OC (configuration not stated)	none (no result: ROMK mod, Biofilm kill mix) | ROMK hit retest inactive
O=C(N/N=C\c1c(O)ccc2ccccc12)c1ccc(S(=O)(=O)N2CCCCC2)cc1	ROMK mod -3.8 | ROMK hit retest 0.0508
CCC(C)(C)NC(=O)C1CCN(c2nc(OC)nc(OC)n2)CC1	none
Cn1c(=O)c([N+](=O)[O-])c(NCc2ccc3c(c2)OCO3)c2ccccc21	none (no result: ROMK mod)
CCCCn1c2ccc(F)cc2c2nnc(NN)nc21	none
O=C1CC(N2CCN(Cc3ccc4c(c3)OCO4)CC2)C(=O)N1c1cccc(Cl)c1 (configuration not stated)	none (no result: Biofilm kill mix)
COc1ccc2cc(C(=O)Nc3ccc(Cl)cc3)sc(=O)c2c1OC	none (no result: ROMK mod)
CS(=O)(=O)n1nc(OC(=O)c2cc(Br)ccc2Cl)cc1N	ROMK mod -3 | ROMK hit retest 0.054
O=C(NC1CC1)C1CCCN1S(=O)(=O)c1ccc2ccccc2c1 (configuration not stated)	none (no result: Biofilm kill mix)
CC(C)CCNC(=O)C(c1ccco1)N(CCCO)C(=O)Cn1nnc(-c2ccc(F)cc2)n1 (configuration not stated)	none (no result: ROMK mod)
Cc1ccc(-c2nnc(N3CCN(C(=O)COc4ccccc4)CC3)c3ccccc23)cc1	none (no result: Biofilm kill mix)
O=C1c2ccccc2C(=O)N1CCCCN(C(=O)c1cc2ccccc2oc1=O)c1ccc(Cl)cc1	ROMK mod -2.35 | ROMK hit retest inactive
COc1ccc2cc(/C=C3\SC(=S)NC3=O)c(N3CCOCC3)nc2c1	none (no result: ROMK mod)
O=C(NCCCCc1ccccc1)C1CC(c2ccc(C(F)(F)F)cc2)=NO1 (configuration not stated)	none (no result: ROMK mod)
Oc1c(Br)cc(Br)cc1C=NCc1ccc(F)cc1	ROMK mod 3.3 | ROMK hit retest 0.12
CC(NCC(O)COC1CCC(C(C)(C)C)CC1)c1ccccc1 (configuration not stated)	ROMK mod -2.3 | ROMK hit retest 0.058
